# Screening results: PubChem, several laboratories
# In the library only some 3.6% were active in any assay of this set; here they are far more common.
# SENP1 FRET inh = human SENP1 catalytic domain inhibitors, primary screen, biochemical, FRET, uHTS; recombinant SENP1 catalytic domain, CyPet-SUMO1-YPet FRET cleavage; inhibition, % at 10 µM; 360,000 compounds, 0.21% hits;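 active means inhibition at least 30% at 10 µM, raw YFP signal under a set limit, fluorescence ratio 0.5 to 1.5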
# Target sequence (Q9P0U3 419-644 limits assumed): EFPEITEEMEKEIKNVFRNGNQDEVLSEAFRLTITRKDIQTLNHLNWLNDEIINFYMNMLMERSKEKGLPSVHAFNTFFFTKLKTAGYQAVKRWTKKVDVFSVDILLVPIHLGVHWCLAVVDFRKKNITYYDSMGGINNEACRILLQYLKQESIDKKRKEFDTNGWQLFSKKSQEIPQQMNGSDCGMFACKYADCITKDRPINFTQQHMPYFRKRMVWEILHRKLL
#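 Test system: human SENP1 catalytic domain; medium: Tris pH 8 buffer plus EDTA, NaCl, BME, BSA, NP40, catalase; incubation: 50 min reaction at room temperature; technique: FRET, CFP and YFP emission; controls: no-enzyme low control and enzyme-plus-DMSO high control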
# NadD inh = inhibitors of S. aureus NadD, primary screen, biochemical, colorimetric, uHTS. Nicotinate-nucleotide adenylyltransferase NadD (Staphylococcus aureus N315). purified NadD enzyme, colorimetric absorbance read-out. inhibition, % at 20 µM. 360,000 compounds, 0.78% hits; in the data active means inhibition above about 26%
# UCH37 inh = inhibitors of human UCH37 deubiquitinase, primary screen, biochemical, Ub-AMC cleavage, fluorescence; Ubiquitin carboxyl-terminal hydrolase isozyme L5 (Homo sapiens), Q9Y5K5; purified proteasome/UCH37; inhibition, % (concentration not given with the values); 330,000 compounds, 0.33% hits;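 active means mean inhibition over replicate wells above about 20%, limit read from the data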
#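 Material: Human UCH37 enzyme supplied as purified proteasome complex | Schedule: 30 min compound-proteasome preincubation then 25 min substrate reaction, room temperature | Detection: AMC fluorescence from Ub-AMC cleavage, excitation 355 nm, emission 460 nm | Benchmarks: Wells without proteasome as full block, compound-free enzyme plus substrate as uninhibited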
# ATG4B inh = ATG4B protease inhibitors, primary screen, biochemical, fluorescence, uHTS; Cysteine protease ATG4B (Homo sapiens), Q9Y4P1; 340,000 compounds, 0.51% hits; ATG4B cleavage of LC3-PLA2, NBD-HPC fluorescence, 1 h; inhibition, % at 8.33 µM; in the data active means inhibition above about 40%
# Target sequence (Q9Y4P1 whole entry, looked up): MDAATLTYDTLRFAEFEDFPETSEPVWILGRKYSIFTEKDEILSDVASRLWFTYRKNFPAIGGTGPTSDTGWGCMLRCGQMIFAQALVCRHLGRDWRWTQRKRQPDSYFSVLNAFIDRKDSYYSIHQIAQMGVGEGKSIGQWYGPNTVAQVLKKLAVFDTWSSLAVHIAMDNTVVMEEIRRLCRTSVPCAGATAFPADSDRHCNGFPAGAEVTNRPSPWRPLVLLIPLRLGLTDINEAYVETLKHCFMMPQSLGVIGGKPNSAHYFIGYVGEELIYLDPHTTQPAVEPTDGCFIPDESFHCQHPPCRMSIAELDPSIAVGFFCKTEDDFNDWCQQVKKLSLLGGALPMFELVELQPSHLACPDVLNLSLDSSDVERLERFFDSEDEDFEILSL
# GRIN3A LBD mod = binders of NR3A ligand-binding domain, primary screen, biophysical, differential scanning fluorimetry, uHTS | 340,000 compounds, 2.5% hits | AID 1259313, 2017 | Tm shift relative to glycine control, % at 25 µM | Glutamate receptor ionotropic, NMDA 3A (GRIN3A) ligand-binding domain | NR3A LBD differential scanning fluorimetry, Tm shift; 0% = protein alone, 100% = glycine-bound protein;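 active means melting temperature shift of at least 10% of the positive control shift, at one fixed dose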
# Numbers stand for hits; . = inactive; / = no result shown.
SMILES,SENP1 FRET inh,NadD inh,UCH37 inh,ATG4B inh,GRIN3A LBD mod
CC1C=Cc2ccccc2N1C(=O)c1ccccc1 (stereo not drawn),.,.,.,.,.
NC(=S)NNC(=O)/C(=C/c1ccc(Br)cc1)NC(=O)c1ccccc1,.,.,.,.,13.1
CON=C(Cn1ncc(N2CCCC2)c(Cl)c1=O)c1ccc(Cl)cc1,/,/,.,/,/
Cc1cc(NS(=O)(=O)c2ccc(Nc3nc(-c4sc(N)nc4C)cs3)cc2)no1,.,36.8,/,.,.
C=CCN1C(=O)/C(=C/c2ccc(O)cc2)S/C1=N/c1nccs1,.,.,/,.,19.7
CC(C)Cn1c(=O)c2ccccc2n2c(SCC(=O)N3c4ccccc4CC3C)nnc12 (stereo not drawn),.,.,.,.,20.5
O=C(O)C(CC(=NO)c1ccc(Br)cc1)P(=O)(c1ccccc1)c1ccccc1 (stereo not drawn),/,/,.,/,/
CCOc1cc(/C=C2\SC(=S)N(NC(=O)c3cccnc3)C2=O)ccc1O,50.3,.,.,.,.
Cc1ccc(C=NNC(=O)C2CC(=O)N(c3ccccc3)C2)o1 (stereo not drawn),/,/,.,/,/
CCN=C1NN=C(c2cc(C)n(CCc3ccccc3)c2C)CS1,.,.,.,.,.
COc1ccc(C=NNc2nc(-c3ccc(C)cc3)c(C#N)c(=O)[nH]2)cc1,/,/,.,/,/
NC(=O)c1ncn([C@@H]2O[C@H](CNCc3cccc(OC4CCCC4)c3)[C@@H](O)[C@H]2O)n1,.,.,/,.,17
COc1cc(/C=C(\C#N)c2nc3ccccc3[nH]2)ccc1OC(=O)c1ccco1,.,.,.,.,.
Cc1noc(NS(=O)(=O)c2ccc(NC(=O)c3cc(F)c(F)c(F)c3F)cc2)c1C,.,.,.,.,91.8
Cc1ccc(-c2csc(/C=C3/SC(C)C(=O)N3CC(=O)Nc3ccccc3F)n2)cc1 (stereo not drawn),.,.,.,.,.
Cc1ccc(/C=N/NC(=O)CSc2nc3ccccc3c(=O)n2-c2ccccc2)s1,.,.,/,.,.
CNc1cc(C)nc(-n2nc(C)cc2C)n1,.,.,.,.,11
O=C(N=Nc1c(O)[nH]c2ccccc12)c1cc(-c2ccc(F)cc2)n[nH]1,.,.,.,.,19
CCCCOc1cccc(C(=O)Nc2ccc(NC(=O)c3cccs3)cc2)c1,.,.,.,.,21.9
CCCCCCCN(c1ccccc1)[C@@H]1C[C@H]2CCCC(=O)N3CC[C@@H](C1)[C@@H]23,.,.,/,.,18.8
COc1ccc(C(=O)NC2CCCCCC2)cc1OC1CCN(C(C)=O)CC1,.,.,.,.,.
CCCN(CCC)S(=O)(=O)c1ccc(C(=O)Nc2nc(-c3ccccc3)c(C(=O)OCC)s2)cc1,.,.,.,.,20
CC1CC(=NNC(=O)CCc2ccc(S(=O)(=O)N3CCOCC3)cc2)CC(C)(C)C1 (stereo not drawn),/,/,.,/,/
COc1ccc(C=NN2CCN(C)CC2)c(OC)c1OC,/,/,.,/,/
N#C/C(=C\c1ccc(-c2ccc(Br)cc2)o1)C(=O)NCCc1c[nH]c2ccccc12,.,.,.,.,27.0
SMILES,SENP1 FRET inh,NadD inh,UCH37 inh,ATG4B inh,GRIN3A LBD mod
O=[N+]([O-])c1cc(C=NN2CCCCC2)ccc1Cl,/,/,.,/,/
Cc1ccn2cc(-c3cnoc3C)nc2c1,.,.,.,.,.
CCNC(=O)COC(=O)COc1ccc(Cl)cc1C,.,.,.,.,.
CCOC(=O)C[C@H]1c2cc(C(F)(F)F)ccc2S(=O)(=O)N1Cc1ccccc1,.,.,.,.,.
Cc1ccc(-c2cc3nc(-c4ccc(Br)cc4)cc(N)n3n2)cc1,.,.,.,.,39
C[C@@H](CSc1ccc(Br)cc1)CN1CC[C@H](C(C)(C)C)CCC1=O,.,.,.,.,10.3
Cc1ccc(C)c(NS(=O)(=O)c2ccc3c(c2)Cc2cc(S(=O)(=O)Nc4cc(C)ccc4C)ccc2-3)c1,.,.,.,.,18.0
CCC(=O)Nc1cccc(C2=NOC3(C2)C[C@@H](C(N)=O)N(C(=O)c2ccccc2C(=O)c2ccccc2)C3)c1 (stereo partly drawn),.,.,.,.,.
COc1cc(C=NNC(=O)c2cc(-c3cccn3C)n[nH]2)cc(OC)c1OC,/,/,.,/,/
O=C(C1CCCN(S(=O)(=O)c2ccc(F)cc2)C1)N1CCOCC1 (stereo not drawn),.,.,/,.,25.9
Cc1cc(C(=O)N/N=C/c2ccc(O)c(O)c2O)c(C)n1-c1ccccc1,.,33.0,/,.,.
O=C(Cn1cnc2c(nnn2Cc2ccccc2)c1=O)c1ccccc1,.,.,.,.,12
COc1ccc(NC(=O)COC(=O)c2cc([N+](=O)[O-])ccc2N2CCOCC2)cc1,.,.,.,.,.
CCCC1=Nc2cc(C(=O)N3CCCC3)ccc2Sc2ccc(C)cc21,.,.,.,.,.
Cc1[nH]n(-c2ccccc2)c(=O)c1C=Nc1ccc(S(=O)(=O)Nc2nccs2)cc1,.,.,.,.,.
Cc1ccc(NC(=O)c2nc[nH]c2C(=O)NCCCCNC(=O)c2[nH]cnc2C(=O)Nc2ccc(C)cc2)cc1,.,.,.,.,13.4
CCOC(=O)c1cnc2ccc(OCC)cc2c1N(C)Cc1ccccc1,.,.,.,.,11.2
CC(=O)/C(N)=N/Nc1cccc(Cl)c1,.,.,.,.,20
O=C(Nc1ccc(Nc2ccccc2)cc1)c1ccc(Cl)c([N+](=O)[O-])c1,.,.,.,.,24
Cc1ccccc1-c1ccc(C(=O)NCc2ccccc2)o1,.,.,.,.,.
O=C(CSc1nnc(-c2ccc(O)cc2)o1)Nc1cccc(O)c1,.,.,.,.,17.7
Cn1c(CNC(=O)c2ccco2)nnc1SCC(=O)Nc1ccccc1Cl,.,.,.,.,13
O=C(CNC(=O)/C=C/c1ccco1)N=Nc1c(O)[nH]c2ccccc12,.,33.8,.,.,.
CC(CC(=O)NCC(C)C)=NNC(=O)COc1cc(C)c(Br)cc1Br,/,/,.,/,/
COc1ccc2sc(NC(=O)NC(=O)c3c(Cl)cccc3Cl)nc2c1,.,.,.,.,18
SMILES,SENP1 FRET inh,NadD inh,UCH37 inh,ATG4B inh,GRIN3A LBD mod
CC(=O)OCC(=O)Nc1ccc(Br)c(C)c1,.,.,.,.,.
O=C(Nc1ccc(-c2csc(-c3ccccc3)n2)cc1)c1ccccc1,.,.,.,.,13.3
CCn1cc(C(=O)OCc2ccc(F)cc2)c(=O)c2ccc(C)nc21,.,.,.,.,.
CCOC(=O)[C@H]1[C@H]2COc3ccccc3[C@@H]2N2C(=O)CN(Cc3ccc(C)cc3)C(=O)[C@@]12C,33.8,.,.,.,.
CC(=NNC(=O)C1(C)CC1(Br)Br)c1ccc([N+](=O)[O-])cc1 (stereo not drawn),/,/,.,/,/
Cc1ccc(/C=C2\SC(=S)N(N=Cc3cc([N+](=O)[O-])ccc3O)C2=O)o1,/,/,.,/,/
CCOC(=O)C1(C(=O)O)NC(=O)CC1c1ccccc1 (stereo not drawn),.,.,.,.,12.1
Cc1ccc(NC(=O)CNc2ccc(Cl)c(Cl)c2)cc1S(=O)(=O)N(C)C,.,.,.,.,19.1
O=C(N/N=C/c1c[nH]c2ccccc12)c1ccc(O)c(O)c1,.,.,/,.,28.5
CC(C)C=NNC(=O)c1cc(Br)ccc1O,/,/,.,/,/
COc1cc2c(cc1NC(=O)CSc1nc3ccccc3[nH]1)oc1ccccc12,.,.,.,.,14
